Source: PubChem BioAssay
core dimer inh: HCV core protein dimerization inhibition; TR-FRET GST/Flag-core106 dimerization, 1536-well; inhibition, % at 5 µM; actives 0.33% (n = 300,000);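 active = inhibition above the mean of all tested compounds plus 3 SD, set per screening campaign, cut at about 45% in these data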
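Material: GST/Flag-tagged HCV core106 proteins. Incubation: 4 h, 22.5 °C incubation. Read-out basis: inhibition (%) from 671 over 617 nm ratio. Measured by: TR-FRET, excitation 340 nm, emission 617 and 671 nm.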
HCV NS3 hel inh: HCV NS3 helicase inhibition; NS3 helicase DNA unwinding, Cy5 molecular beacon fluorescence; actives 0.56% (n = 290,000); inhibition, % at 10.9 µM;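 active = inhibition above the mean of all tested compounds plus 3 SD, set per campaign, cut at about 35% in these data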;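 also: 0% = DMSO wells and 100% = thioflavine S control wells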
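assay system = NS3 helicase fragment of HCV | buffer or medium = MOPS pH 6.5, MgCl2, DTT, Tween20, BSA | timing = 60 min unwinding reaction at 25 °C after ATP addition | signal = Cy5 beacon fluorescence read at start and 1 h | read-out basis = % inhibition of unwinding | control set = low DMSO, high thioflavine S at 110 µM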
A3G deaminase: blocks human APOBEC3G single-stranded DNA deamination | actives 0.28% (n = 330,000) | recombinant A3G, ssDNA deamination FAM/TAMRA fluorescence | inhibition, % at 20 µM | Q9HC16;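 active = inhibition of at least 40% at 20 µM, with no more than 30% in the related APOBEC3A deaminase screen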;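 also: plate controls were DMSO wells with A3G for no effect and wells lacking A3G enzyme for full effect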
A3A deaminase: human APOBEC3A DNA deaminase inhibition | actives 0.41% (n = 330,000) | recombinant A3A, FAM/TAMRA ssDNA deamination fluorescence | AID 493011 | inhibition, % at 20 µM;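 active = at least 40% inhibition at 20 µM here, with at most 30% in a related deaminase screen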;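 also: plate controls were A3A with DMSO for no effect and wells lacking A3A enzyme for full effect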
PRMT1 FP inh: inhibitors of human PRMT1. Q99873. recombinant PRMT1, activity-based probe fluorescence polarization. inhibition, % at 2.79 µM. actives 1.3% (n = 370,000). AID 652257;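 active = inhibition above about 21% made by adding two undisclosed values, limit read from the data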
Target sequence (Q99873 whole entry, looked up): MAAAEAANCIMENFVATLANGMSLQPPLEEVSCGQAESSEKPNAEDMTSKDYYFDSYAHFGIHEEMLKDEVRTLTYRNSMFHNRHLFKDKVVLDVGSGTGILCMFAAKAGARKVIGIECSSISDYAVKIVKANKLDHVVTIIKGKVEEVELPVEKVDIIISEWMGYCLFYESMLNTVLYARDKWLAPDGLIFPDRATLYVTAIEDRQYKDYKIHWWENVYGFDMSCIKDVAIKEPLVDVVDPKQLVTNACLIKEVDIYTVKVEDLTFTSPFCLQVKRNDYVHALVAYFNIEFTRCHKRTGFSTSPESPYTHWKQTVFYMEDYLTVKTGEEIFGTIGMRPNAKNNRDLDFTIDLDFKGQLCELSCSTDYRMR
ABHD5 PLIN5 PPI: inhibitors of human ABHD5-perilipin-5 interaction | Q00G26+Q8WTS1 | Split G. princeps luciferase complementation, luminescence, 4 h | inhibition, % at 4 µM | actives 0.78% (n = 360,000);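 active = inhibition above the mean inhibition across every tested compound plus 3 SD, cut at about 22% in these data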;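 also: 0% = DMSO only wells and the 100% control is not disclosed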
ABHD5-PLIN5 conf: confirmation of human ABHD5-PLIN5 interaction inhibitors | inhibition, % at 4 µM | AID 651612 | actives 67% (n = 2,200) | shares compounds with ABHD5 PLIN5 PPI | biochemical ABHD5-PLIN5 interaction, luminescence; in the data active = inhibition above about 23%;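 also: 0% = DMSO vehicle wells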
HNF4 split-luc: active in HNF4 split-luciferase counter-screen for ABHD5-PLIN5 inhibitors; inhibition, % at 4 µM; HNF4 dimerization, luminescence, biochemical; actives 77% (n = 2,200); shares compounds with ABHD5 PLIN5 PPI; AID 651674;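 active = mean inhibition across replicate wells exceeding the computed hit threshold, cut at about 13% in these data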;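 also: light from luciferase halves that rejoin when HNF4 fusion proteins dimerize; 0% = DMSO only wells and the 100% control is not given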
An asterisk follows results filed as active; . = not tested or not shown. Most compounds without a hit are left out; they make up all but 2.9% or so of the library.

SMILES	core dimer inh	HCV NS3 hel inh	A3G deaminase	A3A deaminase	PRMT1 FP inh	ABHD5 PLIN5 PPI	ABHD5-PLIN5 conf	HNF4 split-luc
O=C(/C(=C/O)N=Nc1ccc(Cl)cc1)c1ccncc1	32	2	-5	-1	-1	38*	38*	-7
Cc1ccc(/C=C/C(=O)c2cc(Br)ccc2OC(=O)c2ccco2)cc1	5	-3	-1	-1	1	74*	95*	74*
Cc1nn(-c2cccc(Cl)c2)c2nc(-c3ccco3)cc(C(=O)O)c12	10	-3	16	39	13	7	.	.
O=[N+]([O-])c1cc(S(=O)(=O)C(F)(F)F)ccc1Sc1nc2ccccc2[nH]1	-4	-2	0	3	6	54*	59*	79*
COc1cccc(NC(=O)CN(C)C(=O)CSc2nc(C)cc(C)n2)c1	.	.	-3	0	1	9	.	.
CN(Cc1ccco1)C(=O)CCc1nc2sc3c(c2c(=O)[nH]1)CCCC3	15	24	0	7	6	24*	26*	43*
O=C(C=Cc1ccco1)c1ccc([N+](=O)[O-])cc1	.	.	.	.	23*	35*	47*	42*
CC(=O)NS(=O)(=O)c1ccc(NC(=O)c2ccc3c(c2)NC(=O)CS3)cc1	.	.	-4	-3	-1	1	.	.
C=C(CCC(=O)c1ccccc1)C(=O)c1ccccc1	-3	-16	.	.	6	32*	68*	67*
O=C(C=Cc1cccnc1)c1ccccc1	.	.	.	.	12	74*	84*	81*
c1ccc(Cn2ccc3ccc(-c4ccc5ccn(Cc6cccc(-c7ccsc7)c6)c5c4)cc32)cc1	.	.	.	.	4	.	.	.
COc1ccc(N)c2c1C(=O)c1ccccc1C2=O	-63	2	.	.	-1	6	.	.
Cc1ccc(S(=O)(=O)/N=C/c2ccco2)cc1	4	5	-6	3	0	92*	6	8
Cc1cccc(NC(=O)CSCC(=O)N(CCC(C)C)c2c(N)n(Cc3ccccc3)c(=O)[nH]c2=O)c1	3	.	-3	16	-4	-13	.	.
CN(C)CCN(Cc1ccco1)c1ccccn1	.	.	.	.	-5	46*	35*	0
Cn1c(Cl)cnc1C1CC(=O)c2cc(Cl)ccc2O1 (centres undefined)	-3	-4	2	3	4	32*	20	49*
CC(=O)c1cccc(NC(=O)C(C)OC(=O)Cc2c[nH]c3ccccc23)c1 (centres undefined)	4	.	-4	-3	-1	2	.	.
NC(Cc1ccc(F)cc1)c1csc(Nc2ccc(C(=O)c3ccccc3)cc2)n1 (centres undefined)	.	.	.	.	-3	0	.	.
O=c1[nH]c(C2CCN(S(=O)(=O)c3ccccc3F)CC2)nc2c1nnn2Cc1ccc2c(c1)OCCO2	19	13	-8	-6	-7	-9	.	.
O=C1NC[C@H](CCCCN2CCN(Cc3ccccc3)C(=O)C2=O)N(CC2CCCCC2)C1=O	.	.	.	.	-1	1	.	.
C=C1C(=O)[C@]23C[C@H]1CCC2[C@@]1(C)C(C[C@@H]3O)[C@](C)(C(=O)OC)CC[C@@H]1OC(C)=O (some centres undefined)	.	.	.	.	24*	78*	85*	109*
Cc1sc2nc(SCC(=O)Nc3c(C)n(C)n(-c4ccccc4)c3=O)n(C)c(=O)c2c1C	27	7	1	4	4	24*	0	0
COc1cc(C(=O)/C=C/c2cccnc2)c([N+](=O)[O-])cc1OC	8	.	-9	5	4	47*	74*	72*
